Experimental data taken from ChEMBL document CHEMBL1145075, “A new class of diamine-based human histamine H3 receptor antagonists: 4-(aminoalkoxy)benzylamines” (J Med Chem, 2003).

Legend:
[1] = biological target: T1, Histamine H3 receptor (Homo sapiens, UniProt Q9Y5N1); assay: In vitro binding affinity for human Histamine H3 receptor by displacing N-[3H]-methylhistamine in SK-N-MC cells was determined; format: cell-based
Method in brief: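 Cloned human H3 receptor stably expressed in SK-N-MC cells; binding run per an earlier published procedure.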

[2] = biological target: T1, Histamine H3 receptor; assay: Histamine-induced inhibition of forskolin- stimulated cAMP accumulation in SK-N-MC cells overexpressing the human Histamine H3 receptor; format: functional, cell-based; details: read-out: pA2 (converted)
Method in brief: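 SK-N-MC sublines stably expressing human H3 receptor plus β-galactosidase reporter driven by multiple cAMP responsive elements. Compound added to media, forskolin (5 μM final) 5 min later, then 6 h at 37 °C. Cells PBS-washed, lysed, color developed with chlorophenol red β-D-galactopyranoside, absorbance 570 nm. pA2 from Schild regression of EC50 values.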

[3] = stabilit in human liver microsome expressed as Half life; format: ADME; details: liver microsomes
Method in brief: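 Stability in human liver microsomes measured by an outside contract laboratory; reported as half-life.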

[4] = biological target: Histamine H3 receptor (Rattus norvegicus, UniProt Q9QYN8); assay: In vitro binding affinity for rat Histamine H3 receptor by displacing N-[3H]-methylhistamine in rat cortex membranes was determined
[5] = Human plasma protein binding activity was determined; format: ADME, cell-free
Method in brief: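 Human plasma protein binding measured by an outside contract laboratory.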

T1 sequence (Q9Y5N1 whole entry): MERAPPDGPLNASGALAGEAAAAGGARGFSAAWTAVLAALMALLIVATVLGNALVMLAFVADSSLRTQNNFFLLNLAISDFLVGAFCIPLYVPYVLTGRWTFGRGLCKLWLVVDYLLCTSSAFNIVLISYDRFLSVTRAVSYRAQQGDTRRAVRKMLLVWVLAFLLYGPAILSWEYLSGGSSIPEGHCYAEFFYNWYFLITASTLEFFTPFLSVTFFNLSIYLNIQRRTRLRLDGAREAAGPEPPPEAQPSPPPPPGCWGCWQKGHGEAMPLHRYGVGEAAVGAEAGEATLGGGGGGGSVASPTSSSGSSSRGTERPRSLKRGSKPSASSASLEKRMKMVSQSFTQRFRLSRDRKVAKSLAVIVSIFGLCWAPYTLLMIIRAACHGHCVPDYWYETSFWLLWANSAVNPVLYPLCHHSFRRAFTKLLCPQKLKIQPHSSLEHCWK
Sequence of Histamine H3 receptor (Rattus norvegicus, UniProt Q9QYN8) (Q9QYN8 whole entry): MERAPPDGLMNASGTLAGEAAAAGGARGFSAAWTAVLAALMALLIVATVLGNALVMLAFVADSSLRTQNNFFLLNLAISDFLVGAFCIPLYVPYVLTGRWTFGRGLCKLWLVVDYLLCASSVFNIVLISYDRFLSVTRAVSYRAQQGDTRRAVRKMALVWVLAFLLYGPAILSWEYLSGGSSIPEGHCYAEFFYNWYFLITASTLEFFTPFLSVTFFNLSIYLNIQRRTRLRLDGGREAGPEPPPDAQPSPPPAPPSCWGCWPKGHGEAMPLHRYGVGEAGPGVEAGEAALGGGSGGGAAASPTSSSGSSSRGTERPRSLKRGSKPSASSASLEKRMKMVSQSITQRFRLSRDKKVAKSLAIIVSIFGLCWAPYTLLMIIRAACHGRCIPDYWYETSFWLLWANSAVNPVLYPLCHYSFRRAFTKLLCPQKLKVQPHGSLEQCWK

Compound	Ki [1]	further results
c1cc(OCCCC2CCCCC2)ccc1CN1CCCCC1	631 nM	
c1cc(OCCN2CCCCC2)ccc1CN1CCCCC1	8.91 nM	Kb [2]: 8.91 nM
CCN(CC)CCOc1ccc(CN2CCCCC2)cc1	50.1 nM	
c1ccc2c(c1)CCN(Cc1ccc(OCCCN3CCCCC3)cc1)C2	1.7 nM	
c1ccc(NCc2ccc(OCCCN3CCCCC3)cc2)cc1	8.32 nM	
CN(C)CCOc1ccc(CN2CCCCC2)cc1	3.89 nM	Kb [2]: 10.5 nM
c1cc(OCCCN2CCCCC2)ccc1CC1CCCCC1	50.1 nM	
c1cc(OCCCN2CCOCC2)ccc1CN1CCCCC1	2.29 nM	
c1cc(OCCCN2CCCCC2)ccc1CN1CCCCC1 [JNJ-5207852]		half-life [3]: > 24 h; Ki [4]: 0.457 nM; Binding [5]: 54%

Further molecules by falling Ki [1], results first:

Ki [1]	Compound	further results
1.51 nM	c1ccc(CC2CCN(Cc3ccc(OCCCN4CCCCC4)cc3)CC2)cc1	
1.35 nM	CN1CCN(Cc2ccc(OCCCN3CCCCC3)cc2)CC1	
1.23 nM	CCN(CC)CCCOc1ccc(CN2CCCCC2)cc1	
0.955 nM	NC(=O)C1CCN(Cc2ccc(OCCCN3CCCCC3)cc2)CC1	
0.933 nM	CN(C)Cc1ccc(OCCCN2CCCCC2)cc1	
0.871 nM	c1cc(OCCCN2CCCCC2)ccc1CN1CCOCC1	Kb [2]: 0.537 nM
0.832 nM	c1ccc2c(c1)CCC2NCc1ccc(OCCCN2CCCCC2)cc1 (stereo not given)	
0.741 nM	OC1CCN(Cc2ccc(OCCCN3CCCCC3)cc2)CC1	Kb [2]: 0.229 nM
0.513 nM	c1cc(OCCCN2CCCCC2)ccc1CNC1CCCCC1	Kb [2]: 0.195 nM
